# Experimental data from ChEMBL document CHEMBL1275367, “Diastereoselective synthesis of aryloxy phosphoramidate prodrugs of 3'-deoxy-2',3'-didehydrothymidine monophosphate” (J Med Chem, 2010).
# What was measured:
# [1] = Cytotoxicity against human CEM/0 cells; format: cell-based, CCRF-CEM
# Method in brief: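 Proliferation of CEM cells measured by Coulter particle counting across a range of compound concentrations. CC50 is the concentration inhibiting cell proliferation by 50%.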
# [2] = test system: Human immunodeficiency virus 1; test: Antiviral activity against HIV1 3B infected in human CEM/0 cells assessed as inhibition of virus-induced cytopathicity after 4 to 5 days; format: functional, organism-based; details: Human immunodeficiency virus 1, 3B, CCRF-CEM
# [3] = test system: Human immunodeficiency virus 2; test: Antiviral activity against HIV2 ROD infected in human CEM/0 cells assessed as inhibition of virus-induced cytopathicity after 4 to 5 days; format: functional, organism-based; details: Human immunodeficiency virus 2, ISOLATE ROD, CCRF-CEM
# [4] = test system: Human immunodeficiency virus 2; test: Antiviral activity against HIV2 ROD infected in human CEM/TK- cells assessed as inhibition of virus-induced cytopathicity after 4 to 5 days; format: functional, organism-based; details: Human immunodeficiency virus 2, ISOLATE ROD
# [5] = test system: Moloney murine sarcoma virus; test: Antiviral activity against murine sarcoma virus infected in murine C3H/3T3 cells assessed as inhibition of virus-induced cell transformation
SMILES,CC50 [1],EC50 [2],EC50 [3],EC50 [4],EC50 [5]
COC(=O)[C@H](C)N[P@](=O)(OC[C@@H]1C=C[C@H](n2cc(C)c(=O)[nH]c2=O)O1)Oc1ccc(C)cc1,79000 nM,120 nM,140 nM,32 nM,1800 nM
COC(=O)[C@H](C)N[P@@](=O)(OC[C@@H]1C=C[C@H](n2cc(C)c(=O)[nH]c2=O)O1)Oc1ccc(C)cc1,> 250000 nM,820 nM,460 nM,2100 nM,1800 nM
COC(=O)[C@H](C)N[P@](=O)(OC[C@@H]1C=C[C@H](n2cc(C)c(=O)[nH]c2=O)O1)Oc1ccc(OC)cc1,77000 nM,150 nM,140 nM,48 nM,2000 nM
COC(=O)[C@H](C)N[P@@](=O)(OC[C@@H]1C=C[C@H](n2cc(C)c(=O)[nH]c2=O)O1)Oc1ccc(OC)cc1,235000 nM,1100 nM,860 nM,1900 nM,5300 nM
COC(=O)[C@H](C)N[P@](=O)(OC[C@@H]1C=C[C@H](n2cc(C)c(=O)[nH]c2=O)O1)Oc1ccccc1C,> 250000 nM,1300 nM,1100 nM,1900 nM,9800 nM
COC(=O)[C@H](C)N[P@@](=O)(OC[C@@H]1C=C[C@H](n2cc(C)c(=O)[nH]c2=O)O1)Oc1ccccc1C,> 250000 nM,1300 nM,1300 nM,2900 nM,4000 nM
COC(=O)[C@H](C)N[P@](=O)(OC[C@@H]1C=C[C@H](n2cc(C)c(=O)[nH]c2=O)O1)Oc1cccc2ccccc12,70000 nM,150 nM,160 nM,130 nM,530 nM
COC(=O)[C@H](C)N[P@@](=O)(OC[C@@H]1C=C[C@H](n2cc(C)c(=O)[nH]c2=O)O1)Oc1cccc2ccccc12,107000 nM,120 nM,450 nM,250 nM,720 nM
Cc1cn([C@H]2C=C[C@@H](CO)O2)c(=O)[nH]c1=O [STAVUDINE],> 250000 nM,840 nM,750 nM,132000 nM,2500 nM
